Measurements: ChEMBL document CHEMBL5620421, “2,6-Disubstituted 7-(naphthalen-2-ylmethyl)-7H-purines as a new class of potent antitubercular agents inhibiting DprE1” (Eur J Med Chem, 2023)
The source made the active and inactive calls. The calls are words filed in the database; no cut-off is given here.

What was measured:
[1] = tested on: Staphylococcus aureus; experiment: Antibacterial activity against Staphylococcus aureus C1947 assessed as inhibition of bacterial growth at 125 uM incubated for 24 to 48 hrs by microdilution broth method; type: functional, organism-based; settings: time 24-48 hrs
[2] = tested on: Enterococcus faecium; experiment: Antibacterial activity against vancomycin-resistant Enterococcus faecium assessed as inhibition of bacterial growth at 125 uM incubated for 24 to 48 hrs by microdilution broth method; type: functional, organism-based; settings: time 24-48 hrs
[3] = tested on: Klebsiella pneumoniae; experiment: Antibacterial activity against ESBL positive Klebsiella pneumoniae C1914 assessed as inhibition of bacterial growth at 125 uM incubated for 24 to 48 hrs by microdilution broth method; type: functional, organism-based; settings: time 24-48 hrs
[4] = tested on: Mycobacterium tuberculosis; experiment: Antitubercular activity against Mycobacterium tuberculosis CNCTC My 331/88 (H37Rv) infected in MONO-MAC-6 cells assessed as inhibition of bacterial growth measured after 48 hrs of incubation by MTT based ELISA; type: functional, organism-based; settings: MONO-MAC-6, 48 h
Procedure, shortened: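 MonoMac6 cells in RPMI-1640 with 10% FBS, 2 mM glutamine and gentamicin, seeded at 6.5 × 10³ cells/well the day before. Treated 48 h at 2.56 × 10⁻³–250 μM in incomplete medium with 1% DMSO. Read by MTT (3.5 h), formazan in DMSO, absorbance at 540/620 nm. IC50 from dose-response curves.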

[5] = tested on: Mycobacterium tuberculosis; experiment: Antitubercular activity against Mycobacterium tuberculosis CNCTC My 331/88 (H37Rv) infected in MONO-MAC-6 cells assessed as reduction in colony forming unit growth at 25 uM measured after 48 hrs of incubation by MTT based ELISA relative to control; type: functional; parameters: scale not given: the % may be the effect or the level left

Structure (SMILES) | Activity [1] | Activity [2] | Activity [3] | IC50 [4] [µM] | Activity [5]
Nc1nc(N2CCOCC2)nc2ncn(Cc3ccc4ccccc4c3)c12 | inactive | inactive | inactive | – | –
CCNc1nc(N2CCOCC2)nc2ncn(Cc3ccc4ccccc4c3)c12 | inactive | inactive | inactive | 57 | >=80%
CCOc1nc(N2CCOCC2)nc2ncn(Cc3ccc4ccccc4c3)c12 | inactive | inactive | inactive | – | –
